The structures appear in SMILES notation.

The values below come from ChEMBL document CHEMBL1275377, “Structure-based design, synthesis, and structure-activity relationship studies of HIV-1 protease inhibitors incorporating phenyloxazolidinones” (J Med Chem, 2010).

One test has as its target Protease (Human immunodeficiency virus 1, UniProt Q9YQ12). Nature of the test: Inhibition of wild type HIV1 protease by FRET.
The test system of test [1] is Human immunodeficiency virus 1. The test can be described thus: Antiviral activity against multidrug resistant Human immunodeficiency virus 1 harboring protease M46I, I54V, V82A and L90M mutant. It counts as functional, organism-based. An outline of the steps: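 Drug susceptibility assay run by an outside contract lab. Panel: patient-derived wild-type HIV-1 clades A, B and C; MDR1 carrying protease M46I, I54V, V82A, L90M; MDR control MDRC4; and an NL4-3-derived clade B wild-type control (CNDO). The PR/RT regions of these strains were sequenced and deposited.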

Test [2] concerns Human immunodeficiency virus 1. Nature of the test: Antiviral activity against wild type Human immunodeficiency virus 1. The format is functional, organism-based.
The subject of test [3] is Human immunodeficiency virus 1. Nature of the test: Antiviral activity against multidrug resistant Human immunodeficiency virus 1 MDRC4. It counts as functional, organism-based.
The subject of test [4] is Human immunodeficiency virus 1. Nature of the test: Antiviral activity against Human immunodeficiency virus 1 clade C isolated from HIV-AIDS patient. It counts as functional, organism-based.
In test [5] the test system is Human immunodeficiency virus 1. Nature of the test: Antiviral activity against Human immunodeficiency virus 1 clade A isolated from HIV-AIDS patient. It counts as functional, organism-based.
Test [6] relates to Human immunodeficiency virus 1. The test can be described thus: Antiviral activity against Human immunodeficiency virus 1 clade B isolated from HIV-AIDS patient. It counts as functional, organism-based.

Chain of Protease (Q9YQ12 whole entry): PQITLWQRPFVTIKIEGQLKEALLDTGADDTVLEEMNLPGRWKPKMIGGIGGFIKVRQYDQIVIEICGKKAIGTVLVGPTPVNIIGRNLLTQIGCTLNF

On to `CC(C)CN(C[C@@H](O)[C@H](Cc1ccccc1)NC(=O)[C@@H]1CN(c2ccc(F)cc2F)C(=O)O1)S(=O)(=O)c1ccc2c(c1)OCO2`, for which the affinity at Protease, expressed as Ki, was 0.347 nM.
In the case of `CC(C)CN(C[C@@H](O)[C@H](Cc1ccccc1)NC(=O)[C@@H]1CN(c2cccc(N)c2)C(=O)O1)S(=O)(=O)c1ccc2ncsc2c1`, the EC50 (commonly the concentration at which the effect is half-maximal) in test [1] was 11.9 nM; in test [2], 1.7 nM; in test [3], 14.6 nM; in test [4] it was 2.5 nM; in test [5], 2.6 nM; in test [6], 1.3 nM.
Consider `CC(C)CN(C[C@@H](O)[C@H](Cc1ccccc1)NC(=O)[C@@H]1CN(c2cccc(S(C)(=O)=O)c2)C(=O)O1)S(=O)(=O)c1ccc2ncsc2c1`, for which the EC50 in test [1] came out at 9.4 nM; in test [2], 5 nM; in test [3], 10.5 nM; in test [4], 5.7 nM; in test [5], 4.1 nM; in test [6], 3.5 nM.
As to `CC(=O)c1ccc(N2C[C@@H](C(=O)N[C@@H](Cc3ccccc3)[C@H](O)CN(CC(C)C)S(=O)(=O)c3ccc(CO)cc3)OC2=O)cc1`, the Ki (in general, a measure of affinity in units of concentration, obtained from inhibition or displacement) on Protease worked out at 0.317 nM.
For `CC(=O)Nc1cccc(N2C[C@@H](C(=O)N[C@@H](Cc3ccccc3)[C@H](O)CN(CC(C)C)S(=O)(=O)c3ccc4ncsc4c3)OC2=O)c1`, the EC50 in test [1] was found to be 25.4 nM; in test [2] it was 5.8 nM; in test [3], 29.5 nM; in test [4], 9.5 nM; in test [5], 10.1 nM; in test [6], 7.7 nM.
The compound `CC(C)CN(C[C@@H](O)[C@H](Cc1ccccc1)NC(=O)[C@@H]1CN(c2ccccc2)C(=O)O1)S(=O)(=O)c1ccc(CO)cc1` came in with a Ki at Protease of 0.252 nM.
For the compound `CC(C)CN(C[C@@H](O)[C@H](Cc1ccccc1)NC(=O)[C@@H]1CN(c2ccc(F)c(F)c2)C(=O)O1)S(=O)(=O)c1ccc(CO)cc1`, affinity at Protease was put at a Ki of 0.33 nM.
`CC(C)CN(C[C@@H](O)[C@H](Cc1ccccc1)NC(=O)[C@@H]1CN(c2cccc(C(F)(F)F)c2)C(=O)O1)S(=O)(=O)c1ccc2ncsc2c1`: the EC50 in test [1] amounted to 57.6 nM; in test [2] it was 13.5 nM; in test [3] it was 53.4 nM; in test [4] it was 32.5 nM; in test [5], 16.1 nM; in test [6] it was 9.9 nM.
With `COc1ccc(S(=O)(=O)N(CC(C)C)C[C@@H](O)[C@H](Cc2ccccc2)NC(=O)[C@@H]2CN(c3cccc(N)c3)C(=O)O2)cc1`, the EC50 in test [1] was 19 nM; in test [2], 4 nM; in test [3], 36.4 nM; in test [4] it was 9.4 nM; in test [5] it was 8.5 nM; in test [6], 3 nM.
In the case of `CC(=O)c1cccc(N2C[C@@H](C(=O)N[C@@H](Cc3ccccc3)[C@H](O)CN(CC(C)C)S(=O)(=O)c3ccc(CO)cc3)OC2=O)c1`, affinity on Protease was put at a Ki of 0.236 nM.
Take `CC(C)CN(C[C@@H](O)[C@H](Cc1ccccc1)NC(=O)[C@@H]1CN(c2cccc(OC(F)(F)F)c2)C(=O)O1)S(=O)(=O)c1ccc2ncsc2c1`: the EC50 was found to be 104 nM in test [1]; 22.1 nM in test [2]; 111 nM in test [3]; 57.8 nM in test [4]; 32.5 nM in test [5]; 12.7 nM in test [6].
For the compound `CC(=O)c1cccc(N2C[C@@H](C(=O)N[C@@H](Cc3ccccc3)[C@H](O)CN(CC(C)C)S(=O)(=O)c3ccc4ncsc4c3)OC2=O)c1`, the concentration for a half-maximal effect (EC50) in test [1] was found to be 32.3 nM; in test [2], 6.5 nM; in test [3] it was 34.7 nM; in test [4], 10.1 nM; in test [5] it was 9.7 nM; in test [6], 4.2 nM.
For the compound `COC(=O)Nc1cccc(N2C[C@@H](C(=O)N[C@@H](Cc3ccccc3)[C@H](O)CN(CC(C)C)S(=O)(=O)c3ccc4ncsc4c3)OC2=O)c1`, the EC50 in test [1] was 10.8 nM; in test [2], 1.2 nM; in test [3] it was 13 nM; in test [4], 3 nM; in test [5], 2.4 nM; in test [6], 1.6 nM.
At Protease, `COc1ccc(S(=O)(=O)N(CC(C)C)C[C@@H](O)[C@H](Cc2ccccc2)NC(=O)[C@@H]2CN(c3ccccc3)C(=O)O2)cc1` had a Ki of 0.1 nM.
As to `COc1ccc(S(=O)(=O)N(CC(C)C)C[C@@H](O)[C@H](Cc2ccccc2)NC(=O)[C@@H]2CN(c3cccc(S(C)(=O)=O)c3)C(=O)O2)cc1`, the EC50 in test [1] stood at 14.4 nM; in test [2], 5.5 nM; in test [3], 18.6 nM; in test [4], 9.6 nM; in test [5] it was 7.3 nM; in test [6], 4.7 nM.
At Protease, `CC(C)CN(C[C@@H](O)[C@H](Cc1ccccc1)NC(=O)[C@@H]1CN(c2ccccc2)C(=O)O1)S(=O)(=O)c1ccc(N)cc1` returned a Ki of 0.53 nM.
On to `CC(C)CN(C[C@@H](O)[C@H](Cc1ccccc1)NC(=O)[C@@H]1CN(c2cccc(F)c2)C(=O)O1)S(=O)(=O)c1ccc(CO)cc1`, for which the Ki at Protease was 0.319 nM.
Turning to `CC(C)CN(C[C@@H](O)[C@H](Cc1ccccc1)NC(=O)[C@@H]1CN(c2ccccc2)C(=O)O1)S(=O)(=O)c1ccc2ncsc2c1`, the EC50 was found to be 113 nM in test [1]; 21.5 nM in test [2]; 123 nM in test [3]; 40.9 nM in test [4]; 29.8 nM in test [5]; 14.1 nM in test [6].
At Protease, `CC(=O)c1cccc(N2C[C@@H](C(=O)N[C@@H](Cc3ccccc3)[C@H](O)CN(CC(C)C)S(=O)(=O)c3ccc4c(c3)OCO4)OC2=O)c1` showed a Ki of 0.006 nM.
`CC(C)CN(C[C@@H](O)[C@H](Cc1ccccc1)NC(=O)[C@@H]1CN(c2cccc([N+](=O)[O-])c2)C(=O)O1)S(=O)(=O)c1ccc2ncsc2c1`: the EC50 was found to be 33.8 nM in test [1]; 7.3 nM in test [2]; 37.7 nM in test [3]; 16.3 nM in test [4]; 11.5 nM in test [5]; 5.7 nM in test [6].
Regarding `CC(=O)Nc1cccc(N2C[C@@H](C(=O)N[C@@H](Cc3ccccc3)[C@H](O)CN(CC(C)C)S(=O)(=O)c3ccc4c(c3)OCO4)OC2=O)c1`, the EC50 is 41.9 nM in test [1]; 10.9 nM in test [2]; 46.9 nM in test [3]; 21.1 nM in test [4]; 9 nM in test [5]; 6.3 nM in test [6].
As to `CC(C)CN(C[C@@H](O)[C@H](Cc1ccccc1)NC(=O)O[C@H]1CO[C@H]2OCC[C@H]21)S(=O)(=O)c1ccc(N)cc1`, the EC50 in test [1] is 0.5 nM; in test [2], 0.4 nM; in test [4], 0.4 nM; in test [5] it was 0.6 nM; in test [6], 0.4 nM.
For `CC(C)CN(C[C@@H](O)[C@H](Cc1ccccc1)NC(=O)[C@@H]1CN(c2ccc(F)cc2)C(=O)O1)S(=O)(=O)c1ccc(N)cc1`, at Protease, the Ki was 0.448 nM.
As to `CC(C)CN(C[C@@H](O)[C@H](Cc1ccccc1)NC(=O)[C@@H]1CN(c2cccc(N)c2)C(=O)O1)S(=O)(=O)c1ccc2c(c1)OCO2`, the EC50 in test [1] amounted to 27.9 nM; in test [2], 7.1 nM; in test [3], 35.4 nM; in test [4], 12.3 nM; in test [5], 6.1 nM; in test [6], 2.8 nM.
Regarding `CC(C)CN(C[C@@H](O)[C@H](Cc1ccccc1)NC(=O)[C@@H]1CN(c2cccc(S(C)(=O)=O)c2)C(=O)O1)S(=O)(=O)c1ccc2c(c1)OCO2`, the EC50 is 13.6 nM in test [1]; 4 nM in test [2]; 12.1 nM in test [3]; 7.6 nM in test [4]; 7.8 nM in test [5]; 3.5 nM in test [6].
`CC(C)CN(C[C@@H](O)[C@H](Cc1ccccc1)NC(=O)[C@@H]1CN(c2ccc(F)cc2F)C(=O)O1)S(=O)(=O)c1ccc(N)cc1`: at Protease, the Ki came out at 0.385 nM.
`CC(C)CN(C[C@@H](O)[C@H](Cc1ccccc1)NC(=O)[C@@H]1CN(c2ccc(F)cc2F)C(=O)O1)S(=O)(=O)c1ccc(CO)cc1` returned a Ki on Protease of 0.212 nM.
